From ChEMBL document CHEMBL3112586, “Synthesis of neolignans as microtubule stabilisers” (Bioorg Med Chem, 2014)
Activity calls are given as the source filed them. The rule behind the calls is not given here.

Assays:
MDA-MB-231 [1] = test: Cytotoxicity against human MDA-MB-231 cells after 24 hrs by MTT assay; assay type: functional, cell-based; conditions: MDA-MB-231, 24 h
Summary of the method: (§1)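 Cells in DMEM, 10% FBS, 37 °C, 5% CO2, plated and incubated 24 h; compounds diluted in phenol-red-free DMEM with 0.5% FBS, vehicle control; after exposure, MTT (5 mg/mL stock) added 3 h, formazan dissolved in DMSO, absorbance 570 nm; IC50 derived; podophyllotoxin and tamoxifen positive controls.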

MCF7 [2] = test: Cytotoxicity against human MCF7 cells after 24 hrs by MTT assay; assay type: functional, cell-based; conditions: MCF7, 24 h; summary of the method: as §1
HEK293 = test: Cytotoxicity against human HEK293 cells after 24 hrs by MTT assay; assay type: cell-based; conditions: HEK293, 24 h; summary of the method: as §1
Tubulin (Homo sapiens) [3] = target: T1, Tubulin (Homo sapiens) (UniProt P68371+Q9H4B7+P0DPH7+P68366+Q13509+Q71U36+P04350+Q3ZCM7+P07437+P68363+Q9BQE3+Q6PEY2+Q13885+Q9BVA1+Q9BUF5); test: Induction of tubulin polymerization (unknown origin) at 10 to 40 uM measured every min for 1 hr; assay type: protein-complex assay
Summary of the method: (§2)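 Tubulin 3 mg/mL in 80 mM PIPES pH 6.9, 2 mM MgCl2, 0.5 mM EGTA, 1 mM GTP, 15% glycerol at 37 °C with test compounds at varied concentrations; turbidity at 340 nm read every min for 1 h; podophyllotoxin inhibitor and paclitaxel stabiliser references, DMSO negative control.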

Tubulin (Homo sapiens) [4] = target: T1, Tubulin (Homo sapiens); test: Induction of tubulin polymerization (unknown origin) at 10 to 40 uM measured every min for 1 hr in presence of PDT; assay type: protein-complex assay; summary of the method: as §2
MCF7 [5] = test: Induction of microtubule polymerization in human MCF7 cells assessed as actin-tubulin cytoskeleton stabilization at 10 uM by confocal microscopy; assay type: cell-based
Summary of the method: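 MCF-7 cells treated, immunostained for actin and tubulin, and examined by confocal microscopy; paclitaxel-treated cells as positive control.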

MDA-MB-231 [6] = test: Cytotoxicity against human MDA-MB-231 cells after 48 hrs by MTT assay; assay type: functional, cell-based; conditions: MDA-MB-231, 48 h; summary of the method: as §1
MCF7 [7] = test: Cytotoxicity against human MCF7 cells after 72 hrs by MTT assay; assay type: functional, cell-based; conditions: MCF7, 72 h; summary of the method: as §1
MDA-MB-231 [8] = test: Cytotoxicity against human MDA-MB-231 cells after 72 hrs by MTT assay; assay type: functional, cell-based; conditions: MDA-MB-231, 72 h; summary of the method: as §1
MDA-MB-231 [9] = test: Cytotoxicity against human MDA-MB-231 cells after 48 to 72 hrs by MTT assay; assay type: functional, cell-based; summary of the method: as §1
Homo sapiens = organism: Homo sapiens; test: Induction of microtubule stabilization (unknown origin) at 4 to 20 uM
MCF7 [10] = test: Cytotoxicity against human MCF7 cells after 48 hrs by MTT assay; assay type: functional, cell-based; conditions: MCF7, 48 h; summary of the method: as §1
MCF7 [11] = test: Cytotoxicity against human MCF7 cells after 48 to 72 hrs by MTT assay; assay type: functional, cell-based; summary of the method: as §1

Q: Which IC50 (MDA-MB-231 [1]) does the source give for CCOC(=O)/C=C/c1ccc(OC)c(/C(=C/c2ccc(OC)cc2)C(=O)OCC)c1 here?
A: Its IC50 is > 100 µM.

Q: What about the IC50 (MCF7 [2]) of the same molecule?
A: The IC50 was > 100 µM.

Q: Which IC50 (MDA-MB-231 [1]) does the source give for COc1ccc(/C=C(\C(=O)O)c2cc(/C=C/C(=O)O)cc(OC)c2OC)cc1OC here?
A: The IC50 was 85 µM.

Q: For COc1cc([C@@H]2c3cc4c(cc3[C@H](O)[C@H]3COC(=O)[C@H]23)OCO4)cc(OC)c1OC [PODOFILOX], which IC50 (MDA-MB-231 [1]) is on record?
A: Its IC50 is 35.7 µM.

Q: What about the IC50 (HEK293) of the same molecule?
A: The IC50 was 50 µM.

Q: What about the IC50 (MCF7 [2]) of the same molecule?
A: The IC50 was 65 µM.

Q: What does the source list for CCOC(=O)/C=C/c1cc(OC)c(O)c(OC)c1/C(=C/c1cc(OC)c(O)c(OC)c1)C(=O)OCC?
A: IC50 (MDA-MB-231 [1]): 92 µM; IC50 (MCF7 [2]): 74 µM

Q: CCOC(=O)C(=C\c1cc(OC)c(O)c(OC)c1)/C(=C/c1cc(OC)c(O)c(OC)c1)C(=O)OCC was tested. Which IC50 (MDA-MB-231 [1]) did it give?
A: Its IC50 is 82 µM.

Q: What about the IC50 (MCF7 [2]) of the same molecule?
A: Its IC50 is > 100 µM.

Q: Which IC50 (MDA-MB-231 [1]) does the source give for CCOC(=O)/C=C/c1cc(OC)c(O)c(/C(=C/c2ccc(O)c(OC)c2)C(=O)OCC)c1 here?
A: The IC50 was > 100 µM.

Q: And the IC50 (MCF7 [2])?
A: The IC50 was > 100 µM.

Q: Which results are given for CC(=O)O[C@H]1C(=O)[C@@]2(C)[C@H]([C@H](OC(=O)c3ccccc3)[C@]3(O)C[C@H](OC(=O)[C@H](O)[C@@H](NC(=O)c4ccccc4)c4ccccc4)C(C)=C1C3(C)C)[C@]1(OC(C)=O)CO[C@@H]1C[C@@H]2O?
A: Activity (Tubulin (Homo sapiens) [3]): Active; Activity (Tubulin (Homo sapiens) [4]): inactive; Activity (MCF7 [5]): Active

Q: Which IC50 (HEK293) does the source give for CC/C(=C(\c1ccccc1)c1ccc(OCCN(C)C)cc1)c1ccccc1 [TAMOXIFEN] here?
A: The IC50 was 26 µM.

Q: How did the IC50 (MDA-MB-231 [1]) turn out when CCOC(=O)/C=C/c1cc(OC)c(OC)c(/C(=C/c2ccc(OC)c(OC)c2)C(=O)OCC)c1 was run?
A: Its IC50 is > 100 µM.

Q: And the IC50 (MCF7 [2])?
A: Its IC50 is > 100 µM.

Q: Which IC50 (MDA-MB-231 [1]) does the source give for CCOC(=O)C(=C\c1cc(OC)c(OC)c(OC)c1)/C(=C/c1cc(OC)c(OC)c(OC)c1)C(=O)OCC here?
A: The IC50 was > 100 µM.

Q: What about the IC50 (MCF7 [2]) of the same molecule?
A: The IC50 was 100 µM.

Q: Which IC50 (MDA-MB-231 [6]) does the source give for CCOC(=O)/C=C/c1ccc(O)c(/C(=C/c2ccc(OC(C)=O)cc2)C(=O)OCC)c1 here?
A: Its IC50 is 3.22 µM.

Q: What about the IC50 (MCF7 [7]) of the same molecule?
A: Its IC50 is 820 nM.

Q: And the IC50 (MDA-MB-231 [8])?
A: The IC50 was 210 nM.

Q: And the IC50 (MDA-MB-231 [1])?
A: The IC50 was 16 µM.

Q: What about the IC50 (HEK293) of the same molecule?
A: The IC50 was 20 µM.

Q: What about the Activity (MDA-MB-231 [9]) of the same molecule?
A: The Activity was “Active”.

Q: And the Activity (Tubulin (Homo sapiens) [3])?
A: The Activity was “Active”.

Q: What about the IC50 (MCF7 [2]) of the same molecule?
A: Its IC50 is 66 µM.

Q: What about the Activity (Homo sapiens) of the same molecule?
A: Its Activity is “Active”.

Q: What about the IC50 (MCF7 [10]) of the same molecule?
A: Its IC50 is 9.65 µM.

Q: And the Activity (Tubulin (Homo sapiens) [4])?
A: Its Activity is “inactive”.

Q: What about the Activity (MCF7 [11]) of the same molecule?
A: The Activity was “Active”.

Q: For COc1ccc(/C=C(\C(N)=O)c2cc(/C=C/C(N)=O)cc(OC)c2OC)cc1OC, which IC50 (MDA-MB-231 [1]) is on record?
A: Its IC50 is 32 µM.

Q: What about the IC50 (MCF7 [2]) of the same molecule?
A: The IC50 was 100 µM.

Q: COc1ccc(/C=C(\COC(C)=O)c2cc(/C=C/COC(C)=O)cc(OC)c2OC)cc1OC was tested. Which IC50 (MDA-MB-231 [1]) did it give?
A: Its IC50 is > 100 µM.

Q: What about the IC50 (MCF7 [2]) of the same molecule?
A: Its IC50 is > 100 µM.

Q: How did the IC50 (MDA-MB-231 [1]) turn out when CCOC(=O)/C=C/c1cc(OC)c(O)c(/C(=C/c2ccc(OC(C)=O)c(OC)c2)C(=O)OCC)c1 was run?
A: The IC50 was > 100 µM.

Q: What about the IC50 (MCF7 [2]) of the same molecule?
A: Its IC50 is > 100 µM.

Q: CCOC(=O)C(=C\c1cc(OC)c(OC(C)=O)c(OC)c1)/C(=C/c1cc(OC)c(OC(C)=O)c(OC)c1)C(=O)OCC was tested. Which IC50 (MDA-MB-231 [1]) did it give?
A: The IC50 was > 100 µM.

Q: And the IC50 (MCF7 [2])?
A: The IC50 was > 100 µM.

Q: For COc1ccc(/C=C(\CO)c2cc(/C=C/CO)cc(OC)c2OC)cc1OC, which IC50 (MDA-MB-231 [1]) is on record?
A: Its IC50 is > 100 µM.

Q: What about the IC50 (MCF7 [2]) of the same molecule?
A: The IC50 was > 100 µM.

Q: Which IC50 (MDA-MB-231 [1]) does the source give for COc1cc(/C=C(\C(N)=O)c2cc(/C=C/C(N)=O)cc(OC)c2O)ccc1O here?
A: The IC50 was 80 µM.

Q: What about the IC50 (MCF7 [2]) of the same molecule?
A: Its IC50 is 100 µM.
